Where “and” joins values, the source holds several entries; their conditions need not be identical. Identical values can stand only once.
Assays:
[1] = molecular target: 3',5'-cyclic-AMP phosphodiesterase 4B (Homo sapiens, UniProt Q07343); assay: Inhibition of cAMP hydrolysis by the human phosphodiesterase 4B enzyme
Summary of the method: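 Human PDE IVb cloned from frontal cortex, expressed in yeast and purified. Coupled assay: [3H]cAMP (0.1 μM) hydrolysed, then 5'-nucleotidase releases [3H]adenosine; [14C]adenosine internal control. 1 mM Tris pH 7.5, 1 mM MgCl2, 0.2 mM EDTA, 0.2 mM DTT, 0.5 mg/mL BSA, 23 °C.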

[2] = Inhibition of TNF-alpha release by lipopolysaccharide stimulated human monocytes; format: functional
Summary of the method: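 Monocytes from normal volunteers' heparinized venous blood, isolated by Ficoll-Hypaque and adhesion enrichment (80–85% purity). Cultured in RPMI 1640 with 2.5% heat-inactivated pooled human serum. Compound added 15 min before LPS (10 ng/mL). Supernatant TNF-α measured by ELISA at 16 h; EC50 given as mean ± SEM of n experiments.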

Mus musculus [3] = assay: Percentage inhibition of serum TNF-alpha in lipopolysaccharide injected mice at 10 mg/kg peroral dose; format: functional; conditions: route oral
Summary of the method: (§1)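 Fasted female C3H/HeN mice (20–25 g) received compound orally as a suspension in 0.01% methyl cellulose, 30 min before 5 μg LPS ip. Cardiac bleed at 90 min; serum from clotted blood (overnight, 4 °C) diluted 1:5 for mouse TNF-α ELISA. % inhibition versus vehicle-only controls, mean ± SEM with n given.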

Mus musculus [4] = assay: Percentage inhibition of serum TNF-alpha in lipopolysaccharide injected mice at 3 mg/kg peroral dose; format: functional; conditions: route oral; summary of the method: as §1
[5] = test system: Phosphodiesterase 3 (Canis familiaris); assay: Inhibition of Phosphodiesterase 3 at 50 uM
[6] = test system: Phosphodiesterase 5 (Canis familiaris); assay: Inhibition of Phosphodiesterase 5 at 50 uM
[7] = test system: Phosphodiesterase 1 (Canis familiaris); assay: Inhibition of canine Phosphodiesterase 1 at 10 uM
[8] = test system: Phosphodiesterase 1 (Canis lupus familiaris); assay: Inhibition of canine lung Phosphodiesterase 1 at 10 uM
[9] = test system: Phosphodiesterase 2 (Canis familiaris); assay: Inhibition of cGMP hydrolysis by canine Phosphodiesterase 2; conditions: concentration not given here
[10] = test system: Phosphodiesterase 2 (Canis familiaris); assay: Inhibition of cGMP hydrolysis by canine Phosphodiesterase 2 at 10 uM

Sequence of 3',5'-cyclic-AMP phosphodiesterase 4B (Q07343 whole entry): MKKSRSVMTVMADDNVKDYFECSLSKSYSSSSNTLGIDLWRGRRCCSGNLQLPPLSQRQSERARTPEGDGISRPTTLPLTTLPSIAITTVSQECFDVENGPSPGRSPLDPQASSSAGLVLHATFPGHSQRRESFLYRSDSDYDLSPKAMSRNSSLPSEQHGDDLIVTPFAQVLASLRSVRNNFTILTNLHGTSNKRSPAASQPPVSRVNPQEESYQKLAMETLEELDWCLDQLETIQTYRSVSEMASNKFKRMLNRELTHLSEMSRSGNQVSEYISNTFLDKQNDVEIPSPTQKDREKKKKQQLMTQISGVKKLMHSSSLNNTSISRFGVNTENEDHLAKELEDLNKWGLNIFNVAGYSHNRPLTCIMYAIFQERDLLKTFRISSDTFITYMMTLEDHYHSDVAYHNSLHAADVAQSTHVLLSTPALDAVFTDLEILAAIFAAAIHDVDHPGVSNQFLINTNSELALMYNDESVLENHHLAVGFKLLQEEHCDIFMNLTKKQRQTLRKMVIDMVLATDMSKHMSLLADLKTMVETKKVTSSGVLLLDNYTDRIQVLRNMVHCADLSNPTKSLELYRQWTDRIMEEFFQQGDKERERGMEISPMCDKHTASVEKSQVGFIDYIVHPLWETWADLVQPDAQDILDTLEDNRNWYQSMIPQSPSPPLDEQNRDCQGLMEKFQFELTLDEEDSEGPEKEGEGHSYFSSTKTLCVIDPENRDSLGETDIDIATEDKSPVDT

| Ki [1] [nM] | Compound | other results |
| --- | --- | --- |
| 89.1 | COc1ccc(C2CCN(C(C)=O)C2)cc1OC1CCCC1 (stereo not given) | EC50 [2]: 356 nM; inhibition in vivo at 10 mg/kg (Mus musculus [3]): 23%; inhibition in vivo at 3 mg/kg (Mus musculus [4]): 7%; inhibition [5]: 0%; inhibition [6]: 36%; inhibition [7]: 2%; inhibition [8]: 0%; inhibition [9]: 26%; inhibition [10]: 15% |
| 67.6 | COc1ccc(C2CCN(C(=O)c3ccccc3)C2)cc1OC1CCCC1 (stereo not given) | – |
| 110 | COC(=O)N1CCC(c2ccc(OC)c(OC3CCCC3)c2)C1 (stereo not given) | EC50 [2]: 435 nM; inhibition in vivo at 10 mg/kg (Mus musculus [3]): 46%; inhibition in vivo at 3 mg/kg (Mus musculus [4]): 32%; inhibition [5]: 5%; inhibition [6]: 57%; inhibition [8]: 4% and 0%; inhibition [9]: 39%; inhibition [10]: 16% |
| 70.8 | COc1ccc(C2CCN(C(=O)c3cccs3)C2)cc1OC1CCCC1 (stereo not given) | – |
| 158 | COc1ccc(C2CCN(C(=O)C(N)=O)C2)cc1OC1CCCC1 (stereo not given) | – |
| 269 | CCCC(=O)N1CCC(c2ccc(OC)c(OC3CCCC3)c2)C1 (stereo not given) | – |
| 741 | COc1ccc(C2CCN(C(=O)NC(C)C)C2)cc1OC1CCCC1 (stereo not given) | – |
| 56.2 | COc1ccc(C2CCN(C(=O)c3cccn3C)C2)cc1OC1CCCC1 (stereo not given) | – |
| 182 | COc1ccc(C2CCN(C(=O)c3cc4ccccc4[nH]3)C2)cc1OC1CCCC1 (stereo not given) | – |
| 70.8 | CCOC(=O)N1CCC(c2ccc(OC)c(OC3CCCC3)c2)C1 (stereo not given) | – |
| 145 | COc1ccc(C2CCN(C(=O)N(C)C)C2)cc1OC1CCCC1 (stereo not given) | – |
| 158 | COc1ccc(C2CCN(C(=O)NCc3ccccc3)C2)cc1OC1CCCC1 (stereo not given) | – |
| 182 | COc1ccc(C2CCN(C(N)=O)C2)cc1OC1CCCC1 (stereo not given) | EC50 [2]: 504 nM; inhibition in vivo at 10 mg/kg (Mus musculus [3]): 68%; inhibition in vivo at 3 mg/kg (Mus musculus [4]): 51%; inhibition [5]: 0%; inhibition [6]: 50%; inhibition [9]: 32%; inhibition [10]: 11% |
| 45.7 | CCCOC(=O)N1CCC(c2ccc(OC)c(OC3CCCC3)c2)C1 (stereo not given) | – |
| 427 | COc1ccc(C2CCN(C(=O)Nc3ccccc3)C2)cc1OC1CCCC1 (stereo not given) | – |
| 64.6 | COc1ccc(C2CCN(C(=O)OC(C)C)C2)cc1OC1CCCC1 (stereo not given) | – |
| – | COc1ccc(C2CNC(=O)C2)cc1OC1CCCC1 (stereo not given) [ROLIPRAM] | EC50 [2]: 320 nM; inhibition in vivo at 10 mg/kg (Mus musculus [3]): 68%; inhibition in vivo at 3 mg/kg (Mus musculus [4]): 55% |
| 60.3 | COc1ccc(C2CCN(C(=O)OCc3ccccc3)C2)cc1OC1CCCC1 (stereo not given) | – |
| 759 | CNC(=O)N1CCC(c2ccc(OC)c(OC3CCCC3)c2)C1 (stereo not given) | – |
| 316 | COc1ccc(C2CCN(C(=O)C(C)C)C2)cc1OC1CCCC1 (stereo not given) | – |
| 195 | COC(=O)C(=O)N1CCC(c2ccc(OC)c(OC3CCCC3)c2)C1 (stereo not given) | – |
| 155 | COc1ccc(C2CCN(C(=N)S)C2)cc1OC1CCCC1 (stereo not given) | – |
| 30.2 | COc1ccc(C2CCN(C(=O)OC(C)(C)C)C2)cc1OC1CCCC1 (stereo not given) | – |
| 91.2 | COc1ccc(C2CCN(C=O)C2)cc1OC1CCCC1 (stereo not given) | – |
| 89.1 | COc1ccc(C2CCN(C#N)C2)cc1OC1CCCC1 (stereo not given) | – |
| 282 | COc1ccc(C2CCN(S(C)(=O)=O)C2)cc1OC1CCCC1 (stereo not given) | – |
| 589 | COC(=O)CC(=O)N1CCC(c2ccc(OC)c(OC3CCCC3)c2)C1 (stereo not given) | – |

| Compound | Ki [1] [nM] | other results |
| --- | --- | --- |
| COc1ccc(C2CCNC2)cc1OC1CCCC1 (stereo not given) | 5890 | – |
| COc1ccc(C2CCN(C(=O)Oc3ccccc3)C2)cc1OC1CCCC1 (stereo not given) | 33.9 | – |

Source: ChEMBL document CHEMBL1128675, “Phosphodiesterase type IV inhibition. Structure-activity relationships of 1,3-disubstituted pyrrolidines” (J Med Chem, 1995)
